Experimental data of several laboratories.
Protocols differ between the studies behind these lines.
Target: Microtubule-associated serine/threonine-protein kinase 1 (MAST1, Homo sapiens, UniProt Q9Y2H9)

Structure (SMILES)	test	conditions	remaining binding [%]
CN(CCCC(F)(F)F)c1nccc(-c2cnn3ncccc23)n1	binding	1 µM	100
O=C(c1ccc(Nc2ncc(Cl)c(-c3ccc(Cl)s3)n2)cc1)N1CCC(N2CCCC2)CC1	binding, competition with immobilised ligand	1 µM	16
O=C(NCC1CCOCC1)c1n[nH]cc1NC(=O)c1c(F)cccc1F	binding, competition with immobilised ligand	1 µM	51
COc1ncc2cc3ccccc3nc2c1C#N	cell-free assay, competition with immobilised ligand	5 µM	98
CN(C)c1nccc(-c2cnn3ncccc23)n1	binding	1 µM	76
C=CC(=O)N1CCC(C(=O)NCC(=O)N2CCN(c3nc(-c4cnc(N)nc4C(F)F)nc(N4CCOCC4)n3)CC2)CC1	binding, competition with immobilised ligand	1 µM	100
F[C@@H]1CCN(c2nccc(-c3cnn4ncccc34)n2)C1	binding	1 µM	100
COc1cnc(Nc2cccc(S(N)(=O)=O)c2)nc1N1CCN(c2ccccc2)CC1	binding, competition with immobilised ligand	1 µM	69
c1cnn2ncc(-c3ccnc(N4CCC45COC5)n3)c2c1	binding	1 µM	55
O=c1nc(-c2ccccn2)sc2ccccc12	binding, competition with immobilised ligand	1 µM	73
CNC(=O)[C@@H]1CC[C@@H](n2c(-c3ccc4cnccc4c3)nc3ccc(C(=O)NCc4cccc(C(N)=O)c4)cc32)C1	binding, competition with immobilised ligand	1 µM	100
Cc1c(NC(=O)c2cc(C(N)=O)nc3cc(F)ccc23)c(C(F)(F)F)nn1Cc1ccc(C#N)cc1	cell-free assay, competition with immobilised ligand	1 µM	77
O=C(c1ccc(Nc2nccc(-c3cc4ccccc4s3)n2)cc1)N1CCC(N2CCCC2)CC1	binding, competition with immobilised ligand	1 µM	53
CCCOc1ccc([C@@H]2[C@@H](C(=O)O)[C@H](c3ccc4c(c3)OCO4)CN2CC(=O)Nc2c(CC)cccc2CC)cc1	cell-free assay, competition with immobilised ligand	1 µM	100
N[C@H]1CCN(c2nccc(-c3cnn4ncccc34)n2)C1	binding	1 µM	100
Cc1cc(-n2nc(Cc3cc(F)cc(C(F)(F)F)c3)nc2C)ccc1C(N)=O	cell-free assay, competition with immobilised ligand	1 µM	100
C[C@@H]1CCN(c2nccc(-c3cnn4ncccc34)n2)C1	binding	1 µM	100
CN([C@@H]1CCc2c(CC(=O)O)c3ccccc3n2C1)S(=O)(=O)c1ccc(F)cc1	cell-free assay, competition with immobilised ligand	1 µM	100
O=C(NCCCN1CCOCC1)c1ccc(Nc2nccc(-c3cc4ccccc4s3)n2)cc1	binding, competition with immobilised ligand	1 µM	78
CC(=O)C1=C(C)N(c2cccc(C(F)(F)F)c2)C(=O)N[C@@H]1c1ccc(C#N)nc1	cell-free assay, competition with immobilised ligand	1 µM	96.9
CCN1CCN(Cc2ccc(C(=O)Nc3ccc(C)c(Oc4ccc5c(c4)CC(=O)N5)c3)cc2C(F)(F)F)CC1	binding, competition with immobilised ligand	1 µM	100
